Hits are enriched below; roughly 2.6% of the tested compounds scored in any of these assays.
SENP7 inh – inhibitors of human SENP7 protease; Q9BQF6; recombinant SENP7, Z-RLRGG-aminoluciferin luminescence, 40 min; inhibition, % at 5 µM; 330,000 compounds, 1.5% hits;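 active = inhibition above about 50% at the single test dose, limit read from the data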
SENP1 FRET inh – blocks the human SENP1 SUMO protease catalytic domain; recombinant SENP1 catalytic domain, CyPet-SUMO1-YPet FRET cleavage; 360,000 compounds, 0.21% hits; Q9P0U3; inhibition, % at 10 µM;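 active = inhibition at least 30% at 10 µM, raw YFP signal under a set limit, fluorescence ratio 0.5 to 1.5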
Target sequence (Q9P0U3 419-644 limits assumed): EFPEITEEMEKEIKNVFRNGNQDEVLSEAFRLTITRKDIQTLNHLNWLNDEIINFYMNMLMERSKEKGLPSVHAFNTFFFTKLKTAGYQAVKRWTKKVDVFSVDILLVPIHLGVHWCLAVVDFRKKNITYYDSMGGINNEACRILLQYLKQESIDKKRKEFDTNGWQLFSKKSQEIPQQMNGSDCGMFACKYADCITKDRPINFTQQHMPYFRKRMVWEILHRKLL
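Material: hSENP1 catalytic domain, recombinant; medium: Tris pH 8 with BME, BSA, NP40 and catalase; compound: single concentration of 10 µM compound, 0.5% DMSO final; technique: FRET read of cyan and yellow fluorescence; timing: 50 min enzyme reaction, room temperature, light-protected; reagent: SFCypet-SUMO1-SFYpet substrate at 25 nM; control set: no-enzyme low, enzyme-DMSO high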
SENP8 block-1 – SENP8 (human) protease inhibition | Q96LD8 | recombinant SENP8, Nedd8 substrate fluorescence | inhibition, % at 20 µM | 360,000 compounds, 0.64% hits | AID 602440; in the data active = inhibition mostly above about 40%, no sharp cut-off; inactive = mostly below about 27%
UCH37 DUB inh – human UCH37 deubiquitinating enzyme inhibition; AID 588478; Q9Y5K5; 330,000 compounds, 0.33% hits; purified proteasome/UCH37, Ub-AMC cleavage fluorescence; inhibition, % (test concentration not listed);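 active = mean inhibition over replicate wells above about 20%, limit read from the data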
Target sequence (Q9Y5K5 whole entry, looked up): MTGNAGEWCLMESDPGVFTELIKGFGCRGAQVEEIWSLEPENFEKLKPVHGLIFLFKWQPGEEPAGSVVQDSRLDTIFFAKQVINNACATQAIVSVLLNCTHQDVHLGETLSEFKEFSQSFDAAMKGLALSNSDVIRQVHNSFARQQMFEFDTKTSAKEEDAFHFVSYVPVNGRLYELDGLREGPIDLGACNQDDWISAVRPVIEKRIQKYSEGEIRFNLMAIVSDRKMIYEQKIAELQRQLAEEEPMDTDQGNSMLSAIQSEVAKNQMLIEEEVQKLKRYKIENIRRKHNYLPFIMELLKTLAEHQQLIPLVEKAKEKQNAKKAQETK
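System: Proteasome-associated human UCH37 deubiquitinase; Input: 0.15 nM proteasome in added enzyme buffer; Also added: Ub-AMC substrate from 1 µM stock; Incubation: 30 min compound-proteasome preincubation then 25 min substrate reaction, room temperature; Detection: fluorescence, ex 355 nm, em 460 nm; Read-out: % inhibition of Ub-AMC cleavage fluorescence; Benchmarks: no-proteasome and no-compound wells.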
SENP6 block – inhibitors of human SENP6 protease; Recombinant SENP6 catalytic domain, aminoluciferin luminescence; inhibition, % at 10 µM; 330,000 compounds, 1.8% hits; AID 2599;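 active = inhibition above about 50% at the single tested dose, limit read from the data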
SENP8 block-2 – blocks the human protease SENP8; AID 2540; inhibition, % at 10 µM; 330,000 compounds, 1.2% hits; purified SENP8, Z-RLRGG-aminoluciferin cleavage, luminescence; in the data active = inhibition above about 50%
Numbers stand for hits; i = inactive; nt = no result given.

SMILES	SENP7 inh	SENP1 FRET inh	SENP8 block-1	UCH37 DUB inh	SENP6 block	SENP8 block-2
Cn1c(N=NC(=O)c2ccccc2)c(O)c2ccccc21	i	i	i	i	70	i
CC1=NC(=O)C(N=Nc2ccccc2)N1c1ccccc1 (centres undefined)	i	i	46.2	i	i	i
Cc1nc(Nc2ccc(S(N)(=O)=O)cc2)sc1C(=O)Nc1ccccc1	i	i	i	21.4	i	i
Cc1ccc(NCCN(C)C)c2c(=O)c3cc(O)ccc3sc12	nt	37	i	nt	nt	nt
CC(CC(=O)Nc1cccc(Cl)c1Cl)=NNC(=O)C(=O)N1CCCC1	nt	nt	nt	i	nt	nt
O=C(O)CC1S/C(=N\N=C/c2ccccc2)N(c2ccc(O)cc2)C1=O (centres undefined)	i	i	i	nt	i	i
CCCCCCCCCCCCCCCC[n+]1cccc2ccccc21	i	i	i	87.7	i	i
CNc1ccc(C(=O)c2ccccc2C(=O)O)cc1[N+](=O)[O-]	i	i	i	i	i	i
COc1cccc(C(=O)Nc2cc3c(cc2Cl)OCCCO3)c1	i	i	i	i	51	i
O=C(CSc1nccn1-c1ncc(C(F)(F)F)cc1Cl)c1ccc(Cl)cc1	i	i	i	31	i	i
CC1=C(C#N)c2nc(N)c(C#N)c(C)c2/C1=C\c1ccc(-c2ccccc2C(=O)O)o1	nt	i	i	22	nt	nt
Cc1nc(NCCOc2ccccc2)sc1C(=O)Nc1ccccc1	84.0	i	i	i	75.9	62.6
CC1(C)C(c2cccs2)=[N+]([O-])C2(CCCCCC2=NNC(N)=O)N1O (centres undefined)	nt	nt	nt	i	nt	nt
Cc1[nH]c2ccccc2c1C=NNc1cccc(C(=O)O)c1	nt	nt	nt	i	nt	nt
CN(C)/N=C/C=C1\CC/C(=C\c2ccc(F)c(F)c2)C1=O	i	i	52	nt	i	i
CC(C)c1c(C(=O)NN=CC2CC=CCC2)nnn1-c1nonc1N (centres undefined)	nt	nt	nt	i	nt	nt
Cc1ccc(S(=O)(=O)NN=Cc2ccc(OCC(=O)NC(C)C)cc2)cc1	nt	nt	nt	28	nt	nt
COc1ccc2nc(C)cc(SCC(=O)NN=Cc3ccc(O)c(O)c3)c2c1	nt	nt	nt	i	nt	nt
O=S(=O)(c1ccccc1)C1(C2CC(c3ccccc3)=NO2)CC(O)C1 (centres undefined)	i	i	i	28	i	i
CCN(CC)CCNC(=O)c1ccc2c(c1NCCO)C(=O)c1ccccc1C2=O	i	i	88.2	i	i	i
COc1ccc(C(=O)NN=Cc2cn[nH]c2-c2ccc(OC)cc2OC)cc1	nt	nt	nt	i	nt	nt
Cc1ccc(C(=O)Nc2ccncc2)cc1S(=O)(=O)N1CCCCC1	nt	i	i	nt	nt	nt
CC(C)(C)S(=O)(=O)N1C[C@@H]2CC/C=C\C/C(c3ccccc3)=C\2[C@H]1CCO	nt	i	i	20	nt	nt
CCCC=NNc1nnc(Cc2ccccc2)c(=O)[nH]1	nt	nt	nt	i	nt	nt
CC(=O)c1sc(NN=Cc2c(O)ccc3ccccc23)nc1C	nt	nt	nt	i	nt	nt
SMILES	SENP7 inh	SENP1 FRET inh	SENP8 block-1	UCH37 DUB inh	SENP6 block	SENP8 block-2
CCN(CC)c1ccc(C=NNC(=S)NC)c(O)c1	nt	nt	nt	i	nt	nt
Cc1ccc(S(=O)(=O)NN2C(=O)/C(=C/c3ccc(C(=O)O)cc3)SC2=S)cc1	i	i	i	21	i	i
COC(=O)COc1ccc2c(=O)c(-c3ccccc3)coc2c1	i	i	i	i	i	i
Cc1ccc[n+](/C(=C\C(=C=[N-])C#N)C(=O)c2ccc(Cl)cc2)c1	i	i	i	21.5	i	i
O=C(NN=Cc1ccc[nH]1)c1ccccc1OCc1ccc(F)cc1	nt	nt	nt	i	nt	nt
CC(C)OC(=O)c1cc2ccccc2[nH]1	i	i	i	i	i	i
CC(=O)c1cn(CC(=O)Nc2ccc(C)cc2)c2ccccc12	i	i	i	20.3	i	i
COc1ccc(OCc2cc(C(=O)NC3CCOCC3)no2)c2ccccc12	i	i	i	24	i	i
CC1=NC(=O)C(N=Nc2ccccc2C(=O)O)N1c1ccccc1 (centres undefined)	i	i	48.0	20.7	i	i
Cc1[nH]c2ccccc2c1/C=N\NC(=O)CNc1ccc2c(c1)OCO2	i	i	i	nt	i	i
NC(=O)c1ccc(C(=O)N/N=C/c2cccc(Oc3ccccc3)c2)cc1	i	i	i	nt	i	i
CCCCC[C@H]1CN(C2CCCCC2)C(=O)[C@@H]1CC(=O)NCc1ccccc1	i	i	i	32	i	i
C/C(=C\C(=S)Nc1ccccc1)Nc1cccc2ccccc12	i	i	i	i	83	71
COc1ccccc1N1C(=O)C(Cl)=C(Nc2ccccc2O)C1=O	nt	46	i	nt	nt	nt
COCCCNC(=O)c1cc2c(s1)CS(=O)(=O)C2	i	i	i	i	i	i
COc1ccc(C(=NOC(C)=O)c2nccc3cc(OC)c(OC)cc23)cc1OC	nt	nt	nt	i	nt	nt
COC(=O)c1ccc(NC(=O)Nc2ccc(OC)cc2)cc1	i	i	i	i	i	i
O=C(O)COc1ccccc1C=NNC(=O)CNC(=O)c1ccc(F)cc1	nt	nt	nt	i	nt	nt
COc1cc(/C=C2\C(=O)N(CCC#N)N=C2C)c(Br)cc1OC(C)C	i	i	46	i	i	i
O=C(N/N=C1\CCc2ccccc21)c1ccccc1O	78	i	i	nt	71	58
O=C1C(=O)c2ccccc2C(O)=C1c1ccccc1F	i	i	i	i	i	i
O=C(O)c1cccc(Cn2c(Cl)c(C=NNC(=O)c3cc4ccccc4cc3O)sc2=O)c1	nt	nt	nt	22.4	nt	nt
COc1cccc(-c2noc(-c3ccc(Br)o3)n2)c1	72.6	i	i	nt	i	56.8
Cc1ccccc1NC(=O)CCC(=O)NN=Cc1c[nH]c2ccccc12	nt	nt	nt	i	nt	nt
COc1ccc(C(C)=NNC(=O)C2CC2)cc1	nt	nt	nt	i	nt	nt
SMILES	SENP7 inh	SENP1 FRET inh	SENP8 block-1	UCH37 DUB inh	SENP6 block	SENP8 block-2
CC(=NNC(=O)c1nnn(-c2nonc2N)c1COc1ccccc1)c1ccccc1	nt	nt	nt	i	nt	nt
Cc1ccc(/C=C2\SC(=S)N(NS(=O)(=O)c3ccc(C)cc3)C2=O)cc1	i	i	i	i	i	i
CC(=NNC(=O)COc1cccc(Br)c1)c1ccc2c(c1)OCCO2	nt	nt	nt	i	nt	nt
Cc1cc(=O)n2nc(N3CCC(C(=O)N4CCN(Cc5ccccc5)CC4)CC3)sc2n1	i	i	i	23.6	i	i
O=C(CNC(=O)c1cccnc1)NN=Cc1ccc(O)cc1O	nt	nt	nt	i	nt	nt
COC(=O)NN=C(C)c1ccc(-n2ccnc2)cc1	nt	nt	nt	i	nt	nt
O=C(NN=Cc1ccc([N+](=O)[O-])cc1)c1cc(C2CC2)nc2ccccc12	nt	nt	nt	i	nt	nt
Cc1cc2nc(N3C(=O)CNC3=S)sc2cc1C	96	i	i	nt	95	95
NC(=O)c1ccsc1NC(=O)c1coc2ccccc2c1=O	79.1	i	i	i	83.0	66.4
CCn1c(O)c(C=NN=Cc2ccc(OC)cc2)c2cc(C3=NNC(=O)CC3)ccc21	nt	nt	nt	i	nt	nt

Assay outcomes: PubChem, several laboratories
